Screening results deposited in PubChem by SRMLSC.
Shown is part of a subset that was picked to be rich in hits.
Ecoli WT growth: blocks growth of wild type E. coli BW25113. E. coli BW25113 growth inhibition, OD600. inhibition, % at 10 µM. 0.05% of 20,000 active; in the data active = inhibition above about 40%;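 note: bacteria exposed to compound for 20 hours at 37 °C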
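assay system = bacterial strain in a whole-cell growth screen | quantity = inoculum from a 1:1000 dilution of a 1.5 h subculture | buffer or medium = LB broth with 50 µg/mL kanamycin | compound dosing = one dose, 10 µM final | schedule = compound exposure of 20 h at 37 °C | technique = absorbance at 615 nm as a measure of bacterial growth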
Of the large screens only hits and unclear results are named; the others gave an inactive call.

O=C(Nc1ccc(N2CCOCC2)cc1N1CCOCC1)c1ccco1	none
CCn1cc(C(=O)O)c(=O)c2cc(F)c(N3CCNCC3)cc21	Ecoli WT growth 76
CN(Cc1ccco1)C(=O)Cn1c(=O)oc2cc(S(=O)(=O)NCc3ccccc3)ccc21	none
COC(=O)NC1(C(F)(F)F)C(=O)NC(C)=C1C(=O)OC (stereo not given)	none
CC1CCc2c(sc(N)c2C(N)=O)C1 (stereo not given)	none
CCn1c(CNC(=O)c2ccco2)nnc1SCC(=O)Nc1cc(C(F)(F)F)ccc1Cl	none
O=C(NC12CC3CC(CC(C3)C1)C2)c1ccccc1O	none
CCN1CCN(C(=O)Nc2cccc(C(F)(F)F)c2)CC1	none
O=c1nc(-c2ccccc2)c2cc(Cl)ccc2[nH]1	none
Cc1c(Cl)cccc1N(CC(=O)O)S(C)(=O)=O	none
Cc1cc(-n2nnc3ccccc32)nc2ccccc12	none
O=C(O)C(Oc1ccc2c3c(c(=O)oc2c1)CCC3)c1ccccc1 (stereo not given)	none
CC(=O)C(Sc1ncnc2c1nnn2-c1ccc(F)cc1)C(=O)N(C)C (stereo not given)	none
Cc1cn([C@H]2C[C@H](N=[N+]=[N-])[C@@H](CO)O2)c(=O)[nH]c1=O	Ecoli WT growth 72
O=c1[nH]c(=O)n([C@H]2C[C@H](O)[C@@H](CO)O2)cc1F	none
CC(CC(=O)NCc1ccccc1)C1CCCO1 (stereo not given)	none
CCOC(=O)C1CCN(C(=O)COc2ccc(S(=O)(=O)NC(C)C)cc2)CC1	none
CCCN1C(=O)c2ccc(C(=O)Nc3cc(C)on3)cc2C1=O	none
COc1ccccc1NC(=O)CNS(=O)(=O)c1ccccc1	none
CCCNS(=O)(=O)c1ccc(OCC(=O)N2CCC(C(=O)OCC)CC2)cc1	none
CCn1c(SCC(=O)Nc2nc(C)cs2)nnc1C(NC(=O)c1ccccc1Cl)C(C)C (stereo not given)	none
Cc1ccc(C(=O)CSc2nnc(CNc3ccc(C)cc3C)o2)cc1	none
Cc1ccc(-c2nn3c(C)nnc3s2)cc1N	none
Cc1ccccc1C(=O)NC1CCN(CC(=O)Nc2nccs2)CC1	none
O=C(CC1COc2ccccc2O1)NC1CCCCC1 (stereo not given)	none
Cc1cn([C@H]2C=C[C@@H](CO)O2)c(=O)[nH]c1=O	none
CCOC(=O)N1CCN(c2cc3[nH]c(=S)[nH]c3cc2F)CC1	none
Cc1ccc2c(c1)nnn2C1CCN(C(=O)NC23CC4CC(CC(C4)C2)C3)CC1	none
CCCCSc1nnc(CCC)n1N	none
Cc1ccc(NC(=O)c2cccc(N3C(=O)CCC3=O)c2)nc1	none
CCC(=O)Nc1ccc2oc(-c3cccc(C)c3)nc2c1	none
Cn1c(=O)c2c(nc(SCC(=O)O)n2Cc2cccc(C(F)(F)F)c2)n(C)c1=O	none
Cc1nc2cc(NC(=O)N3c4ccccc4CC3C)ccc2o1 (stereo not given)	none
Cc1cc(N2CCCC2=O)cc(C)c1CN1C(=O)c2ccccc2C1=O	none
COc1ccccc1CNc1ccc(N2CCCCC2)cc1	none
S=c1nc(C2CC2)[nH]c2ccccc12	none
Cn1c(=O)cc(SCC(=O)NCc2cccnc2)c2ccccc21	none
c1ccn2c(SCc3ccc4c(c3)OCCO4)nnc2c1	none
Cc1cccc(N2C(=O)CC(N3CCN(Cc4ccc(Cl)cc4)CC3)C2=O)c1 (stereo not given)	none
Cc1cc(-c2ccco2)n(-c2ccccc2)n1	none
CCOC(=O)N1CCN(C(=O)c2cccc(OC)c2OC)CC1	none
COc1ccc(S(=O)(=O)NCCSC(C)(C)C)cc1Cl	none
Brc1ccc(CSc2nnc(Cc3c[nH]c4ccccc34)o2)cc1	none
CC(=O)c1cc(F)c(N2CCN(C(=O)Cc3ccccc3)CC2)cc1C	none
Cc1onc(-c2ccccc2)c1C(=O)Nc1ccc(S(=O)(=O)N2CCCCC2)cc1	none
Cc1ccc(N2C(=O)c3cccc4c(N5CCN(C)CC5)ccc(c34)C2=O)c2cccnc12	none
CCC(=O)N1C(=O)CCN(C(C)=O)c2ccccc21	none
CCn1cc(C(=O)O)c(=O)c2cnc(N3CCNCC3)nc21	Ecoli WT growth 45
CC(=O)Nc1cccc(OCC(=O)NS(=O)(=O)c2ccc(C)cc2)c1	none
Cc1ccnc(NC(=O)C2CCCN(S(=O)(=O)c3cnc[nH]3)C2)c1 (stereo not given)	none
O=S(=O)(NCc1ccco1)N1CCCCCC1	none
O=C(Nn1c(C2CC2)nc2ccccc2c1=O)c1ccco1	none
Cc1cccc(OCc2nc(C#N)c(NCCN(C)C)o2)c1	none
c1ccc2c3nnc4n(c-3nc2c1)CCCS4	none
CCCC(=O)N(c1ccc2oc(=O)sc2c1)S(=O)(=O)c1ccccc1	none
CCn1cc(C(=O)O)c(=O)c2cc(F)c(N3CCN(C(=O)Nc4ccccc4)CC3)cc21	Ecoli WT growth 63
Cn1c(=O)[nH]c(=O)c2c1nc(Br)n2CCCSc1nc2ccccc2o1	none
Cc1cc(C)c2c(N)c(C(=O)N3CCN(c4ncccn4)CC3)sc2n1	none
COc1cc2nc(N3CCNCC3)nc(N)c2cc1OC	none
COc1ccc2c(c1OC)C(=O)OC2CC(=O)c1ccc2c(c1)OCO2 (stereo not given)	none
CCc1sc(C(=O)NC)cc1Br	none
CCn1cc(C(=O)NCc2ccco2)c(=O)c2cc(F)c(N3CCN(C(=O)c4ccco4)CC3)cc21	none
CC(=O)Nc1ccc(S(=O)(=O)NCc2csc(-c3cccnc3)n2)cc1	none
O=C(Oc1cccc2cccnc12)c1cccc(-n2cnnn2)c1	none
COc1cccc(C(=O)Nc2ccc(NC(C)=O)cn2)c1	none
COCCCNC(=O)CCCn1c(=O)c2ccccc2n(CC(=O)Nc2c(C)cccc2C)c1=O	none
Brc1ccc2[nH]ncc2c1	none
CCOc1ccccc1C1CC(c2ccc(Br)cc2)Nc2nc(N)nn21 (stereo not given)	none
CC1CCN(S(=O)(=O)c2ccc3[nH]cc(C(=O)NCCN4CCOCC4)c(=O)c3c2)CC1	none
O=S(=O)(c1ccc(F)cc1)N(CCO)CC(O)Cn1c2ccccc2c2ccccc21 (stereo not given)	none
